Data set [1] deals with HEK293. As to the kind of experiment: Activation of SMN2 gene (unknown origin) transcription in HEK293 cells expressing SMN2-luc assessed as increase in SMN2 mRNA level at 0.1 to 50 uM after 24 hrs by luciferase reporter gene assay relative to control. It counts as cell-based. An outline of the steps: (§1)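 Luciferase reporter read-out of SMN2 expression; compounds tested at various concentrations (0.1 – 50 μM) against 0.1% DMSO controls. Dose-response curves fitted to give EC50 and percent maximum increase in SMN2 expression; values mean ± S.E.M.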
For orientation: Reporter assays use an easily measured gene product as a stand-in for the process of interest.

A short description of data set [2]: Activation of SMN2 gene (unknown origin) transcription in HEK293 cells expressing SMN2-luc assessed as increase in SMN2 mRNA level after 24 hrs by luciferase reporter gene assay. The note with it: HEK293, 24 h. It is filed as cell-based. The procedure, abridged: as §1
Data set [3] can be described thus: Aqueous solubility of the compound at pH 7.4. It counts as physicochemical. The note with it: aqueous medium.
A short description of data set [4]: Half life in mouse microsomes. It counts as ADME, Microsome.
Data set [5] is filed under the species Homo sapiens. As to the kind of experiment: Increase in SMN2 mRNA expression in SMA derived human fibroblasts assessed as increase in SMN protein aggregates (Gems).
The test system of data set [6] is HEK293. Kind of data set: Activation of SMN1 gene (unknown origin) transcription in HEK293 cells assessed as increase in SMN1 exon 7 transcript level after 24 hrs by qRT-PCR analysis. It is filed as cell-based.
The species entered for data set [7] is Homo sapiens. As to the kind of experiment: Increase in SMN2 mRNA expression in SMA derived human fibroblasts assessed as increase in SMN protein level.
Data set [8] deals with HEK293. Kind of data set: Activation of SMN2 gene (unknown origin) transcription in HEK293 cells expressing SMN2-luc assessed as increase in SMN2 mRNA level after 24 hrs by qRT-PCR analysis. It is filed as cell-based.
The next data set deals with Mus musculus. Kind of data set: Increase in life span of SMNdelta7 SMA mouse model assessed as median survival days at 20 mg/kg, ip, administered once daily beginning at PND2 (reference value: 6 days).
The target in data set [9] is Survival motor neuron protein (Homo sapiens, UniProt Q16637). Kind of data set: Stabilization of human SMN protein expressed in HEK293 cells expressing SMN2 promoter after 24 hrs by luciferase reporter gene assay. It counts as cell-based.
Chain of Survival motor neuron protein (Q16637 whole entry): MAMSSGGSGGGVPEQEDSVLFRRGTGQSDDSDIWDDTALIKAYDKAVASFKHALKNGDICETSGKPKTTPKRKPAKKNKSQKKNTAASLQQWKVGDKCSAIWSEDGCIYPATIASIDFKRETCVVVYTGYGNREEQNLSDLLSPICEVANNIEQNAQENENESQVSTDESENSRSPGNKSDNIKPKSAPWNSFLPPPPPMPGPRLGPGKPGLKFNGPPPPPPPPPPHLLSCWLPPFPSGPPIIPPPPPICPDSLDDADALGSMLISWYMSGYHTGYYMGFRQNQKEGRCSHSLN

≈ marks a conversion by molar mass, not a printed value. Calls of active or inactive are those of the source. The rule behind the calls is not given here.

The record followed here is ChEMBL document CHEMBL4184153, “Optimization of a series of heterocycles as survival motor neuron gene transcription enhancers” (Bioorg Med Chem Lett, 2017).

One may read the EC50 as the midpoint of the concentration-response curve. The Emax is the maximal effect, on the per cent scale that the assay sets. The term solubility denotes the dissolved amount per volume that the medium holds. Lower therefore signals a poorly soluble substance. In general, half-life refers to how long it takes for the measured level to halve.

As to `COc1ccccc1C1NC(=O)Nc2cc(OC)c(OC)c(OC)c21` (stereo not given), the result in the data set with HEK293 [1] was inactive.
Regarding `COc1cc2c(c(OC)c1OC)C(c1cc(Cl)ccc1F)OC(C)C(=O)N2` (mixture of isomers), the EC50 in data set [2] is 2.6 µM. In the data set on HEK293 [1], the Emax stood at 125%.
In the same order, the values of `COc1cc2c(c(OC)c1OC)C(c1cc(Cl)ccc1F)=NCC(=O)N2` are 8.4 µM and 125%.
As to `COc1cc2c(c(OC)c1OC)C(c1cc(Br)ccc1F)CC(=O)N2` (stereo not given), in data set [2], the EC50 was 8.3 µM. Besides, in data set [3], the solubility was < 1 µM. In the data set with HEK293 [1], the Emax was 186%.
`COc1cc2c(c(OC)c1OC)C(c1ccc(Cl)c(Cl)c1)CC(=O)N2` (stereo not given): the result in the data set with HEK293 [1] was inactive.
Take `COc1cc2c(c(OC)c1OC)C(c1ccccc1F)N(C)C(=O)N2` (stereo not given): the EC50 in data set [2] was 6 to 10 µM. In addition, the Emax in the data set on HEK293 [1] was in the range of 100 to 180%.
Consider `COc1cc2c(c(OC)c1OC)C(c1cc(C#N)ccc1F)CC(=O)N2` (stereo not given), for which the result in the data set with HEK293 [1] was inactive.
On the same count and under the same terms, next, `COc1cc2c(c(OC)c1OC)C(c1cc(F)ccc1F)CC(=O)N2` (stereo not given): “inactive”.
On to `COc1cc2c(c(OC)c1OC)C(c1cc(C)ccc1F)NC(=O)N2` (stereo not given), for which the EC50 in [2] worked out at 4.3 µM. Further, the Emax in the data set with HEK293 [1] was 125%.
For `COc1cc2c(c(OC)c1OC)C(c1cc(Cl)ccc1F)CC(=O)N2` (stereo not given), the EC50 in [2] is 12 µM. Also, the Emax with HEK293 [1] came to 150%.
As for `COc1cc2c(c(OC)c1OC)C(c1ccc(F)c(F)c1)CC(=O)N2` (stereo not given), in the data set on HEK293 [1], the outcome was inactive.
With `COc1cc2c(c(OC)c1OC)C(c1ccc(Cl)cc1F)NC(=O)N2` (stereo not given), the concentration for a half-maximal effect (EC50) in [2] amounted to 6.3 µM. Further, the Emax in the data set with HEK293 [1] was 150%.
In the same order, the values of `CCCN1C(=O)Nc2cc(OC)c(OC)c(OC)c2C1c1cccc(Cl)c1` (stereo not given) are 5.2 µM and 100%.
For `COc1cccc(C2NC(=O)Nc3cc(OC)c(OC)c(OC)c32)c1` (stereo not given), the EC50 in [2] turned out to be 18 µM. In the data set on HEK293 [1], the Emax is 100%.
Take `COc1cc2c(c(OC)c1)C(c1cc(Br)ccc1F)CC(=O)N2` (stereo not given): the result with HEK293 [1] was inactive.
On to `COc1cc2c(c(OC)c1OC)C(c1cc(-c3ccccc3)ccc1F)NC(=O)N2` (stereo not given), for which the outcome with HEK293 [1] was inactive.
The same measure, in the same setting: to `COc1cc2c(c(OC)c1OC)C(c1ccc(Cl)cc1Cl)CC(=O)N2` (stereo not given) belongs “inactive”.
On the same count and under the same terms, to `COc1ccc(F)c(C2NC(=O)Nc3cc(OC)c(OC)c(OC)c32)c1` (stereo not given) belongs “inactive”.
For the compound `COc1cc2c(c(OC)c1OC)C(c1ccc(Cl)cc1)NC(=O)N2` (stereo not given), the EC50 in data set [2] stood at 6.6 µM. The Emax with HEK293 [1] was 150%.
Turning to `COc1cc2c(c(OC)c1OC)C(c1cc(C(N)=O)ccc1F)CC(=O)N2` (stereo not given), the result in the data set with HEK293 [1] was inactive.
Still for that read-out and setting: to `COc1cc2c(c(OC)c1OC)C(c1cc(Cl)ccc1F)OCC(=O)N2C` (stereo not given) belongs “inactive”; to `COc1cc2c(c(OC)c1OC)C(c1cc(C#N)ccc1F)NC(=O)N2` (stereo not given), “inactive”.
Turning to `COc1cc2c(c(OC)c1OC)C(c1cc(Cl)ccc1F)OC(=O)N2` (stereo not given), the Emax in the data set on HEK293 [1] is 125%.
For `COc1cc2c(c(OC)c1OC)C(C)(c1cc(Cl)ccc1F)OCC(=O)N2` (stereo not given), the outcome in the data set with HEK293 [1] was inactive.
Still for that read-out and setting: to `COc1cc2c(c(OC)c1OC)C(c1ccccc1F)CC(=O)N2` (stereo not given) belongs “inactive”.
Turning to `COc1cc(Cl)ccc1C1NC(=O)Nc2cc(OC)c(OC)c(OC)c21` (stereo not given), in data set [2], the EC50 came to 7.8 µM. Moreover, the Emax in the data set on HEK293 [1] turned out to be 200%.
Regarding `COc1cc2[nH]c(=O)nc(-c3cc(Cl)ccc3F)c2c(OC)c1OC`, the result with HEK293 [1] was inactive.
Turning to `COc1cc2c(c(OC)c1OC)C(c1cccc(F)c1)NC(=O)N2` (stereo not given), the EC50 in data set [2] is 25 µM. Also, the Emax in the data set with HEK293 [1] was determined as 150%.
Turning to `COc1cc2c(c(OC)c1OC)C(c1ccccc1Cl)NC(=O)N2` (stereo not given), in the data set with HEK293 [1], the outcome was inactive.
`COc1cc2c(c(OC)c1OC)C(c1cc(F)ccc1F)NC(=O)N2` (stereo not given): the EC50 in data set [2] was 17 µM. Further, in the data set with HEK293 [1], the Emax was 100%.
For `COc1cc2c(c(OC)c1OC)C(c1cccc(Br)c1)CC(=O)N2` (stereo not given), the result in the data set with HEK293 [1] was inactive.
For the compound `COc1cc2c(c(OC)c1OC)C(c1cc(Cl)ccc1F)OCC(=O)N2` (stereo not given), in data set [2], the EC50 came to 5.9 µM. Besides, the solubility in [3] is 58 µM (≈ 22.1 µg/mL). In addition, the Emax in the data set on HEK293 [1] was found to be 150%. This compound came in with a half-life in data set [4] of 3 min.
Turning to `COc1cc2c(c(OC)c1OC)C(c1ccc(F)cc1)NC(=O)N2` (stereo not given), the 50% effective concentration (EC50) in [2] came out at 14 µM. Besides, the Emax in the data set with HEK293 [1] turned out to be 150%.
For `COc1ccc2c(c1OC)C(c1cc(Br)ccc1F)CC(=O)N2` (stereo not given), the outcome in the data set with HEK293 [1] was inactive.
For `COc1cc2c(c(OC)c1OC)C(c1cc(Br)ccc1F)CC(=O)N2C` (stereo not given), the result in the data set on HEK293 [1] was inactive.
`COc1cc2c(c(OC)c1OC)C(c1cc(Cl)ccc1F)NC(=O)N2` (racemic): the fold change (FC) in the data set filed under Homo sapiens [5] and in the data set listed under Homo sapiens [7] was 2 in each case. The result with HEK293 [6] and with HEK293 [8] was Active. The EC50 in data set [2] amounted to 4.1 µM. The solubility in data set [3] worked out at 91 µM (≈ 33.4 µg/mL). In the data set on Mus musculus, the median survival is 15 days. In the data set on HEK293 [1], the Emax was 263%. This compound also displayed a half-life in data set [4] of 20 min.
Consider `CC(C)c1cc(C(=O)Nc2ccc(F)c(Cl)c2)no1`, for which the EC50 in data set [9] was 1.8 µM. Also, the Emax in the data set on HEK293 [1] was 242%.
Regarding `COc1cc2c(c(OC)c1OC)C(c1cc(Br)ccc1F)C(C)C(=O)N2` (mixture of isomers), the result with HEK293 [1] was inactive.
As for `COc1ccc(C2NC(=O)Nc3cc(OC)c(OC)c(OC)c32)cc1` (stereo not given), the result in the data set with HEK293 [1] was inactive.
As for `COc1ccc(Cl)cc1C1NC(=O)Nc2cc(OC)c(OC)c(OC)c21` (stereo not given), the EC50 in [2] turned out to be 3.6 µM. Further, in the data set on HEK293 [1], the Emax stood at 225%.
Consider `COc1cc2c(c(OC)c1OC)C(c1cc([N+](=O)[O-])ccc1F)CC(=O)N2` (stereo not given), for which the result with HEK293 [1] was inactive.
In the case of `COc1cc2c(c(OC)c1OC)C(c1cccc(Cl)c1Cl)CC(=O)N2` (stereo not given), the result in the data set with HEK293 [1] was inactive.
